Measured values published in ChEMBL document CHEMBL1122921, “Stereoselective antitumor properties in the Lewis lung carcinoma model using bis(morpholinomethyl) derivatives of tricyclic bis(dioxopiperazines)” (1985).
“And” between values parts separate entries of the source, which are not always exact repeats. Equal entries are not always repeated.

How the values were obtained:
[1] = species on record: Mus musculus; assay: Number of mice with metastasis out of 9 mice tested; type: functional
How it was run: (§1)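 Female BDF1 mice (19–21 g) were implanted with Lewis lung carcinoma on day 0 and amputated on day 9. Dosing was 160 mg/kg ip from day 9, q2d×4, as a suspension or solution in 0.9% NaCl. Dying mice and mice killed on day 50 were autopsied to count metastases (<2 mm, >2 mm) and mice bearing metastases.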

[2] = species on record: Mus musculus; assay: Number of 50-day survivors Out of 9 mice; type: functional
How it was run: (§2)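 Female BDF1 mice (19–21 g), 8–9 per group. Lewis lung carcinoma implanted on day 0 and the leg amputated on day 9. From day 9, 160 mg/kg ip q2d×4, given as a suspension or solution in 0.9% NaCl. Mice dying and those killed on day 50 were autopsied for body weight, lung weight, metastases (<2 or >2 mm) and metastasis incidence. Median survival and ILS were recorded, with ≥25% ILS taken as activity.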

[3] = species on record: Mus musculus; assay: Compound was tested against autopsying on day 50th metastasis( <2 mm size) in mice; type: functional; how it was run: as §2
[4] = species on record: Mus musculus; assay: Percent increase in life span was measured in mice; type: functional
How it was run: (§3)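 Female BDF1 mice (19–21 g), 10 per group. Lewis lung carcinoma, 10^5 cells in 0.05 mL, implanted in the right hind leg on day 0, and the leg amputated on day 10. Dosing was 160 mg/kg ip in 0.9% NaCl made daily, either from -1 h on day 0 q2d×5 (preamputation) or from day 11 q2d×4 (postamputation). Survivors were killed and autopsied on day 50, and values were averaged over all 10 mice. ILS ≥25% is taken as activity.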

[5] = species on record: Mus musculus; assay: Average lung weight of mice was determined; type: functional; how it was run: as §3
[6] = test system: Mus musculus; assay: Median survival time of 10 BDF1 mice was tested after administration of compound (Postamputation schedule 160 mg/kg)
[7] = species on record: Mus musculus; assay: Compound was tested against autopsying on day 50th metastasis( >2 mm size) in mice; type: functional
How it was run: (§4)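 Female BDF1 mice (19–21 g), 10 per group, were implanted with 10^5 Lewis lung cells in the right hind leg on day 0, with leg amputation on day 10. Dosing was 160 mg/kg ip, either from −1 h on day 0 q2d×5 or from day 11 q2d×4, in saline prepared daily. Survivors were killed on day 50, and lung metastases were counted by size. Values are averages over 10 mice, dying and killed.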

[8] = species on record: Mus musculus; assay: Average body weight of mice was determined; type: functional; how it was run: as §2
[9] = species on record: Mus musculus; assay: Average number of metastasis per mouse.; type: functional
How it was run: (§5)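 Female BDF1 mice (19–21 g) implanted with Lewis lung carcinoma on day 0. The tumour-bearing leg was amputated on day 9 or 10. Dosing was 160 mg/kg ip q2d in 0.9% NaCl. Dying mice were autopsied, and survivors were killed and autopsied on day 50.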

[10] = species on record: Mus musculus; assay: (§6) Percent of mice without metastasis.; type: functional
[11] = species on record: Mus musculus; assay: compound was tested against autopsying on day 50th metastasis( 1-2 mm size.) in mice.; type: functional; how it was run: as §4
[12] = species on record: Mus musculus; assay: Compound was tested against autopsying on day 50th metastasis( <1 mm size) in mice; type: functional; how it was run: as §4
[13] = species on record: Mus musculus; assay: compound was tested against autopsying on day 50th metastasis( <1 mm size.) in mice.; type: functional; how it was run: as §4
[14] = species on record: Mus musculus; assay: compound was tested against autopsying on day 50th metastasis( >2 mm size.) in mice.; type: functional; how it was run: as §4
[15] = species on record: Mus musculus; assay: Average lung weight per mouse.; type: functional; how it was run: as §5
[16] = species on record: Mus musculus; assay: Number of 50-day survivors Out of 10 mice; type: functional; how it was run: as §3
[17] = species on record: Mus musculus; assay: Compound was tested against autopsying on day 50th metastasis( 1-2 mm size) in mice; type: functional; how it was run: as §4
[18] = test system: Mus musculus; assay: Median survival time of 10 BDF1 mice was tested after administration of compound (Preamputation schedule 160 mg/kg); type: functional; how it was run: as §3
[19] = species on record: Mus musculus; assay: as §6; type: functional; remark: listed apart in the source
[20] = species on record: Mus musculus; assay: Number of 50-day survivors out of 10 mice; 2 mice died out of 6 with one metastasis each (5mm i.d.); type: functional
[21] = species on record: Mus musculus; assay: Average lung weight per mouse was determined; type: functional; how it was run: as §5
[22] = species on record: Mus musculus; assay: Number of mice with metastasis Out of 9 mice; type: functional; how it was run: as §2
[23] = species on record: Mus musculus; assay: Compound was tested against autopsying on day 50th metastasis( >2 mm size.) in mice.; type: functional; how it was run: as §3
[24] = species on record: Mus musculus; assay: Number of 50-day survivors Out of 8 mice; type: functional; how it was run: as §2
[25] = species on record: Mus musculus; assay: Compound was tested against autopsying on day 50th metastasis( <2 mm size.) in mice.; type: functional; how it was run: as §2
[26] = species on record: Mus musculus; assay: Number of mice with metastasis Out of 8 mice; type: functional; how it was run: as §2
[27] = species on record: Mus musculus; assay: compound was tested against autopsying on day 50th metastasis( <[…] mm size.) in mice.; type: functional; how it was run: as §1
[28] = species on record: Mus musculus; assay: Number of 50-day survivors out of 9 mice; type: functional; how it was run: as §2
[29] = test system: Mus musculus; assay: Median survival time of 10 BDF1 mice was tested for compound (Postamputation schedule 160 mg/kg); type: functional; how it was run: as §3

Row | Structure (SMILES) | M/T [1] | N/T [2] | Average No. of metastasis [3] [count] | ILS [4] [%] | Lung weight [5] [mg] | MST [6] [days] | Average No. of metastasis [7] [count] | Body weight [8] [g] | Average No. of metastasis [9] | Average No. of metastasis [12] [count] | Average No. of metastasis [14] [count] | MST [18] [days] | Mice [19] | Lung weight [21] | also measured
1 | O=C1CN2CCN3CC(=O)N(CN4CCOCC4)C(=O)[C@@H]3C2C(=O)N1CN1CCOCC1 (stereo partly drawn) | 4 | 5 | 0 | >49 | 564 | >50 | 9 | 19.4 |  |  |  |  |  |  | 
2 | O=C1CN2CCN3CC(=O)N(CN4CCOCC4)C(=O)[C@H]3C2C(=O)N1CN1CCOCC1 (stereo in doubt; form 2) |  |  |  |  |  |  | 8.3 |  | 12.8 and 7.7 | 1 | 4.8 | 39 | 40% | 641 mg | Mice [10]: 40%; Average No. of metastasis [11]: 2.6 count; Average No. of metastasis [13]: 0.3 count; Lung weight [15]: 538 mg; N/T [16]: 4; Average No. of metastasis [17]: 3.5 count; N/T [20]: 6
3 | O=C1CN2CCN3CC(=O)NC(=O)[C@@H]3C2C(=O)N1 (stereo partly drawn) |  | 2 | 2 | 16 | 749 | 39 | 13 | 17.7 |  |  |  |  |  |  | M/T [22]: 7
4 | O=C1CN2CCN3CC(=O)NC(=O)[C@H]3C2C(=O)N1 (stereo partly drawn) |  |  |  | 34 | 813 | 45 |  | 17.8 |  |  |  |  |  |  | Average No. of metastasis [23]: 14%; N/T [24]: 3; Average No. of metastasis [25]: 1%; M/T [26]: 5
5 | O=C1CN2CCN3CC(=O)N(CN4CCOCC4)C(=O)[C@H]3C2C(=O)N1CN1CCOCC1 (stereo in doubt; form 1) | 1 | 7 |  |  | 369 |  |  | 19.9 |  |  | 3 | 39 |  |  | Average No. of metastasis [27]: 0 count
6 | O=C1CN2CCN3CC(=O)N(CN4CCOCC4)C(=O)[C@H]3C2C(=O)N1CN1CCOCC1 (stereo in doubt; 3) |  | 5 |  |  |  |  |  |  | 15 and 13.8 | 0.2 |  | 38.5 | 30% and 20% | 754 mg and 752 mg | N/T [28]: 5; MST [29]: 35 days
